Measurements published in ChEMBL document CHEMBL1141109, “Synthesis of an estrogen receptor beta-selective radioligand: 5-[18F]fluoro-(2R,3S)-2,3-bis(4-hydroxyphenyl)pentanenitrile and comparison of in vivo distribution with 16alpha-[18F]fluoro-17beta-estradiol” (J Med Chem, 2005).

Columns and labels:
[1] = Biodistribution of [18F]FEDPN in alpha estrogen receptor knock out mouse lung after 30 min; (n=3); type: ADME, organism-based; settings: in vivo, 0.5 h
Method in brief: (§1)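 αERKO and βERKO mice, staged by daily vaginal smears and kept on estrogen-free chow, were studied in a nonestrous stage. Each mouse received 11 μCi of tracer in 130 μL of 10% ethanol/saline. Mice were killed at 30 min, 1 h or 2 h (n = 3 each). Organs were removed, blotted, weighed and gamma-counted against an injectate standard. Uptake is given as %ID/g ± SD.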

[2] = Biodistribution of [18F]FEDPN in beta estrogen receptor knock out mouse blood after 30 min; (n=3); type: ADME, organism-based; settings: in vivo, 0.5 h; method in brief: as §1
[3] = Biodistribution of [18F]FEDPN in rat ovaries after 30 min when given in tail vein; (n=5); type: ADME, organism-based, Female gonad; settings: in vivo, iv, 0.5 h
Method in brief: (§2)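 Immature female Sprague–Dawley rats (<25 days old) under isoflurane/O2 got 20 µCi tracer in 150 µL 20% ethanol/saline by tail vein. […] Rats were killed at 30 min, 1 h or 2 h. Organs were blotted, weighed and gamma-counted against an injectate standard. Data are %ID/g ± SD, five rats per point.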

[4] = Biodistribution of [18F]FEDPN in beta estrogen receptor knock out mouse blood after 1 h; (n=3); type: ADME, organism-based; settings: in vivo; method in brief: as §1
[5] = Biodistribution of [18F]-FEDPN in alpha estrogen receptor knock out mouse spleen after 1 h; (n=3); type: ADME, organism-based; settings: in vivo
Method in brief: (§3)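 ERKO female mice (αERKO or βERKO), rested 48 h after shipping, placed on estrogen-free chow, and staged by daily vaginal smears. Injected in a nonestrous stage with 11 µCi [18F]FEDPN in 130 µL of 10% ethanol/saline. Killed at 30 min, 1 h or 2 h. Organs counted and reported as %ID/g ± SD, three animals per point.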

[6] = Biodistribution of [18F]FEDPN in rat bone after 30 min when given in tail vein; (n=5); type: ADME, organism-based, Bone element; settings: in vivo, iv, 0.5 h; method in brief: as §2
[7] = molecular target: Estrogen receptor (Mus musculus) (UniProt O08537+P19785); assay: Ratio of [18F]FEDPN uptake in ovaries of ERbeta KO-mouse and ERalpha KO-mouse (nonestrus) after 1 hr
Sequence of Estrogen receptor (Mus musculus) (O08537 whole entry, looked up): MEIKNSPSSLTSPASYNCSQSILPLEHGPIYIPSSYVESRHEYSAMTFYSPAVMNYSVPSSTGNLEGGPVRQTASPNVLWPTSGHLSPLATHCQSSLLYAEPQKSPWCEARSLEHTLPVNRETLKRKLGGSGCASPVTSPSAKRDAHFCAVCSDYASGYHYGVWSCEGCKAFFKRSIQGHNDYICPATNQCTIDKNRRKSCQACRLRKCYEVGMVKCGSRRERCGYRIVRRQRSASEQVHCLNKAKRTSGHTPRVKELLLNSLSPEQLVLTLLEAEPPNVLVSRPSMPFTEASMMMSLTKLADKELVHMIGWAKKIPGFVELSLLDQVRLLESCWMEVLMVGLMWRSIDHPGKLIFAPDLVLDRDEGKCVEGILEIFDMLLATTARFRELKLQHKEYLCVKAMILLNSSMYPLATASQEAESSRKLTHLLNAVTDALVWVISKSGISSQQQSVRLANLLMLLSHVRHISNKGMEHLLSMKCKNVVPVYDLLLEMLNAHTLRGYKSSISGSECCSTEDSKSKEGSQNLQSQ
Sequence of Estrogen receptor (Mus musculus) (P19785 whole entry, looked up): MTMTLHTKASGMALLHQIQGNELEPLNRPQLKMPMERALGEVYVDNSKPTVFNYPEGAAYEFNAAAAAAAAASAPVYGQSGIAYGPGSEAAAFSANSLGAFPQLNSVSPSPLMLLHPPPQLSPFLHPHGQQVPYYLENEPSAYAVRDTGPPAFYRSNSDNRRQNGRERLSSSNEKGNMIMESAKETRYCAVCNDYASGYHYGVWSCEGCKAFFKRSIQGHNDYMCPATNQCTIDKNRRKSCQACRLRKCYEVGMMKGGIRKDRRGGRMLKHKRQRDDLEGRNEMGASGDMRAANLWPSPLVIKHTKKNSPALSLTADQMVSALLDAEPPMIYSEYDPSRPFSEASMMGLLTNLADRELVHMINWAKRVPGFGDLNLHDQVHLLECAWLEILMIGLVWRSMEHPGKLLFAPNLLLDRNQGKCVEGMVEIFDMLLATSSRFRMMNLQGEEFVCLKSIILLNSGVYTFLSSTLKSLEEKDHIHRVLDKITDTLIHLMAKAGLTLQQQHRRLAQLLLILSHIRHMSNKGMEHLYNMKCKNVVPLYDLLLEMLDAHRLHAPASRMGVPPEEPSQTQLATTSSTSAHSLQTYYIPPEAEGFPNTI

[8] = Biodistribution of [18F]FEDPN in rat thymus after 1 h block when given in tail vein; (n=5); type: ADME, organism-based; settings: in vivo, iv; method in brief: as §2
[9] = Biodistribution of [18F]FEDPN in alpha estrogen receptor knock out mouse heart after 2 h; (n=3); type: ADME, organism-based; settings: in vivo; method in brief: as §3
[10] = Biodistribution of [18F]-FEDPN in rat lung after 1 hr block when given in tail vein; (n=5); type: ADME, organism-based; settings: in vivo, iv
Method in brief: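 Immature female Sprague–Dawley rats (<25 days old) anesthetized with isoflurane/O2. Given 20 µCi tracer by tail vein in 150 µL of 20% ethanol/saline. […] Killed at 30 min, 1 h or 2 h. Blood and organs blotted, weighed and gamma-counted against a standard dilution of the injectate. Reported as %ID/g ± SD, n=5.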

[11] = Biodistribution of [18F]FEDPN in rat spleen after 1 h when given in tail vein; (n=5); type: ADME, organism-based; settings: in vivo, iv; method in brief: as §2
[12] = Biodistribution of [18F]FEDPN in alpha estrogen receptor knock out mouse liver after 30 min; (n=3); type: ADME, organism-based; settings: in vivo, 0.5 h; method in brief: as §3
[13] = Biodistribution of [18F]FEDPN in alpha estrogen receptor knock out mouse brain after 30 min; (n=3); type: ADME, organism-based; settings: in vivo, 0.5 h; method in brief: as §3
[14] = Biodistribution of [18F]FEDPN in alpha estrogen receptor knock out mouse ovaries after 30 min; (n=3); type: ADME, organism-based, Female gonad; settings: in vivo, 0.5 h; method in brief: as §1
[15] = Biodistribution of [18F]FEDPN in rat heart after 30 min when given in tail vein; (n=5); type: ADME, organism-based; settings: in vivo, iv, 0.5 h; method in brief: as §2
[16] = Biodistribution of [18F]FEDPN in alpha estrogen receptor knock out mouse uterus after 30 min; (n=3); type: ADME, organism-based; settings: in vivo, 0.5 h; method in brief: as §1
[17] = Biodistribution of [18F]FEDPN in alpha estrogen receptor knock out mouse lung after 1 h; (n=3); type: ADME, organism-based; settings: in vivo; method in brief: as §1
[18] = Biodistribution of [18F]FEDPN in beta estrogen receptor knock out mouse muscle after 2 h; (n=3); type: ADME, organism-based, Muscle tissue; settings: in vivo; method in brief: as §1
[19] = Biodistribution of [18F]FEDPN in rat spleen after 30 min when given in tail vein; (n=5); type: ADME, organism-based; settings: in vivo, iv, 0.5 h; method in brief: as §2
[20] = Biodistribution of [18F]FEDPN in rat liver after 1 h when given in tail vein; (n=5); type: ADME, organism-based; settings: in vivo, iv; method in brief: as §2
[21] = Biodistribution of [18F]FEDPN in alpha estrogen receptor knock out mouse blood after 1 h; (n=3); type: ADME, organism-based; settings: in vivo; method in brief: as §3
[22] = Biodistribution of [18F]FEDPN in rat muscle after 30 min when given in tail vein; (n=5); type: ADME, organism-based, Muscle tissue; settings: in vivo, iv, 0.5 h; method in brief: as §2
[23] = Biodistribution of [18F]FEDPN in beta estrogen receptor knock out mouse thymus after 1 h; (n=3); type: ADME, organism-based; settings: in vivo; method in brief: as §1
[24] = Biodistribution of [18F]FEDPN in alpha estrogen receptor knock out mouse uterus after 2 h; (n=3); type: ADME, organism-based; settings: in vivo; method in brief: as §1
[25] = Biodistribution of [18F]-FES in beta estrogen receptor knock out mouse bone after 30 min(n=2); mice in nonestrus stage; type: ADME, organism-based, Bone element; settings: in vivo, 0.5 h
Method in brief: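 Female βERKO mice on estrogen-free chow were staged by vaginal smear and used in a nonestrus (diestrus) stage. Each received 13 µCi [18F]FES in 100 µL 10% ethanol/saline and was sacrificed at 30 min (n = 2). Uptake is given as %ID/g ± SD.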

[26] = Biodistribution of [18F]FES in beta estrogen receptor knock out mouse bone after 30 min; (n=3); type: ADME, organism-based, Bone element; settings: in vivo, 0.5 h
[27] = Biodistribution of [18F]FES in alpha estrogen receptor knock out mouse spleen after 2 h; (n=3); type: ADME, organism-based; settings: in vivo
[28] = Biodistribution of [18F]FES in alpha estrogen receptor knock out mouse fat after 1 h; (n=3); type: ADME, organism-based, Adipose tissue; settings: in vivo
Method in brief: (§4)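 Female αERKO mice rested 48 h after shipping and fed estrogen-free chow. Estrous stage was checked by daily vaginal smears, and mice were used in diestrus. Each received 13 µCi [18F]FES in 100 µL 10% ethanol/saline. Animals were sacrificed at 30 min, 1 h or 2 h (n = 3 each). Tissue uptake is reported as %ID/g ± SD.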

[29] = Biodistribution of [18F]FES in alpha estrogen receptor knock out mouse thymus after 1 h; (n=3); type: ADME, organism-based; settings: in vivo
[30] = Biodistribution of [18F]FES in beta estrogen receptor knock out mouse lung after 1 h; (n=3); type: ADME, organism-based; settings: in vivo
[31] = Biodistribution of [18F]FES in alpha estrogen receptor knock out mouse ovaries after 30 min; (n=3); type: ADME, organism-based, Female gonad; settings: in vivo, 0.5 h
[32] = Biodistribution of [18F]FES in beta estrogen receptor knock out mouse spleen after 1 h; (n=3); type: ADME, organism-based; settings: in vivo
[33] = Biodistribution of [18F]-FES in alpha estrogen receptor knock out mouse thymus after 30 min; (n=3); type: ADME, organism-based; settings: in vivo, 0.5 h; method in brief: as §4
[34] = Biodistribution of [18F]FES in beta estrogen receptor knock out mouse spleen after 30 min; (n=3); type: ADME, organism-based; settings: in vivo, 0.5 h
[35] = Biodistribution of [18F]FES in beta estrogen receptor knock out mouse fat after 2 h; (n=3); type: ADME, organism-based, Adipose tissue; settings: in vivo

N#C[C@H](c1ccc(O)cc1)[C@@H](CCF)c1ccc(O)cc1
Biodistribution [1]: 4.32 %ID/g | Biodistribution [2]: 0.79 %ID/g | Biodistribution [3]: 0.93 %ID/g | Biodistribution [4]: 1.12 %ID/g | Biodistribution [5]: 0.61 %ID/g | Biodistribution [6]: 2.12 %ID/g | Ratio [7]: 0.79 | Biodistribution [8]: 0.16 %ID/g | Biodistribution [9]: 0.25 %ID/g | Biodistribution [10]: 0.27 %ID/g | Biodistribution [11]: 0.16 %ID/g | Biodistribution [12]: 3.7 %ID/g | Biodistribution [13]: 0.96 %ID/g | Biodistribution [14]: 1.06 %ID/g | Biodistribution [15]: 0.49 %ID/g | Biodistribution [16]: 1.11 %ID/g | Biodistribution [17]: 2.04 %ID/g | Biodistribution [18]: 0.27 %ID/g | Biodistribution [19]: 0.31 %ID/g | Biodistribution [20]: 1.51 %ID/g | Biodistribution [21]: 0.42 %ID/g | Biodistribution [22]: 0.57 %ID/g | Biodistribution [23]: 0.25 %ID/g | Biodistribution [24]: 0.24 %ID/g

C[C@]12CC[C@@H]3c4ccc(O)cc4CC[C@H]3[C@@H]1C[C@@H](F)[C@@H]2O [FLUOROESTRADIOL]
Biodistribution [25]: 1.26 %ID/g | Biodistribution [26]: 1.28 %ID/g | Biodistribution [27]: 0.18 %ID/g | Biodistribution [28]: 0.14 %ID/g | Biodistribution [29]: 0.21 %ID/g | Biodistribution [30]: 1.48 %ID/g | Biodistribution [31]: 2.52 %ID/g | Biodistribution [32]: 0.91 %ID/g | Biodistribution [33]: 0.68 %ID/g | Biodistribution [34]: 1.4 %ID/g | Biodistribution [35]: 0.41 %ID/g
